Results: the M2OR odorant receptor database

Tests used:
Details in all cases: stereoisomer not certain
[1] = target: T1, Or1m1 (Mus musculus) (UniProt Q8VFM9)
T1 sequence (whole entry): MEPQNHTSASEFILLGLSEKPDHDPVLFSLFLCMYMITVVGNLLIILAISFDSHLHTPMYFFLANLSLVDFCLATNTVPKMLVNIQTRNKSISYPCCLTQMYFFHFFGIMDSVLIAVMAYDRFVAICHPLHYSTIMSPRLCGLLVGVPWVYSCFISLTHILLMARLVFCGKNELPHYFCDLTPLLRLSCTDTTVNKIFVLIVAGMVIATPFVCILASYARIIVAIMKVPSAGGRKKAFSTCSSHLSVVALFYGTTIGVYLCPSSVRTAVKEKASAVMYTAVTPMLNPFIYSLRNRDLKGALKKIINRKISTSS
Procedure, shortened: (§1)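 Transient luciferase assays in mammalian cell lines were common, though methods varied by source. The values come from published papers and their supplementary material, with extra details from the original authors when needed. Responsive refers to a measured signal the original authors judged statistically different from baseline, and non-responsive (inactive) to the remainder.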

[2] = target: T2, Or2c1 (Mus musculus) (UniProt P23275)
T2 sequence (whole entry): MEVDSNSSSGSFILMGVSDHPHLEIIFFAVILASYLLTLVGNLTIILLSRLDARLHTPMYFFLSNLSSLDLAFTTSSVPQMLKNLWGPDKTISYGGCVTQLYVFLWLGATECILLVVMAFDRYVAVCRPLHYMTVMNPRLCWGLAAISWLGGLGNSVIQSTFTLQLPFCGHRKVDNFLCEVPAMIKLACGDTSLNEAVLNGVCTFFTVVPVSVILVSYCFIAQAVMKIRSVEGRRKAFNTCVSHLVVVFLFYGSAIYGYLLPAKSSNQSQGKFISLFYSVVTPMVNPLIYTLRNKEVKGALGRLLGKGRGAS
Procedure, shortened: as §1

[3] = target: T3, Or5ar1 (Mus musculus) (UniProt Q8VGS3)
T3 sequence (whole entry): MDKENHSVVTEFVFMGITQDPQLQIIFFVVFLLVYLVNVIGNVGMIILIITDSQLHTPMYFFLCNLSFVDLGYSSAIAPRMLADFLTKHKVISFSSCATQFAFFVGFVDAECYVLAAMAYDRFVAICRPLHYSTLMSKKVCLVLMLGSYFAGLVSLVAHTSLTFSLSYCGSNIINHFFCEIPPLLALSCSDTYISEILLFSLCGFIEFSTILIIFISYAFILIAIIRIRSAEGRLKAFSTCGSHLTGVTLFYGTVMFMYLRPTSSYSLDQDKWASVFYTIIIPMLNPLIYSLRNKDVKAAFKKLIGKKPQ
Procedure, shortened: as §1

[4] = target: T4, Or5p80 (Mus musculus) (UniProt Q8VG42)
T4 sequence (whole entry): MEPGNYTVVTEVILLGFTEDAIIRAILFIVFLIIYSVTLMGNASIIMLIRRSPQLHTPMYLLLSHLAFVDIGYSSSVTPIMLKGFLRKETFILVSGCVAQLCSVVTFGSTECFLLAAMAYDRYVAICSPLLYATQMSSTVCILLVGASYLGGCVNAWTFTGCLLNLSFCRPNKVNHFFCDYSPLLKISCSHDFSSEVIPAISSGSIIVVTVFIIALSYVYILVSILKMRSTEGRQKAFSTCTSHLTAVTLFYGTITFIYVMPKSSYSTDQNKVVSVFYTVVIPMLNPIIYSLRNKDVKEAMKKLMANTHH
Procedure, shortened: as §1

[5] = target: T5, Or7a40 (Mus musculus) (UniProt Q9JHB2)
T5 sequence (whole entry): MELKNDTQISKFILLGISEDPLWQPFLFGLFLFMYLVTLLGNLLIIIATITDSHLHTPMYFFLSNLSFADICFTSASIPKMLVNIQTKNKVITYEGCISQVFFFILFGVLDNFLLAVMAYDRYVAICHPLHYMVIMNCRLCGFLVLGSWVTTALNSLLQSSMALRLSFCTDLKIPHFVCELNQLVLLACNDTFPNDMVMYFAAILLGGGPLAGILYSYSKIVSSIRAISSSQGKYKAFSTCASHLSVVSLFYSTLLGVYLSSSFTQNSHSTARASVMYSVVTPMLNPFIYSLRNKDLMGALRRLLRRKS
Procedure, shortened: as §1

[6] = target: T6, Or5p57 (Mus musculus) (UniProt Q8VEZ0)
T6 sequence (whole entry): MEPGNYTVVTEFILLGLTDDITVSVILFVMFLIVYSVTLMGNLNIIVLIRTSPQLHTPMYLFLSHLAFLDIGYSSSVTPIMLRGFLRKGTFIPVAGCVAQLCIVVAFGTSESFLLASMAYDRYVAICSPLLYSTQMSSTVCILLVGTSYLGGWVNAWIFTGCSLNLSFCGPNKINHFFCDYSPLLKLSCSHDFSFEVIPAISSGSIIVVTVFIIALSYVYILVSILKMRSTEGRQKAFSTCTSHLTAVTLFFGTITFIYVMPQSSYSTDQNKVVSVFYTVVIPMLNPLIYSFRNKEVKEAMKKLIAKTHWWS
Procedure, shortened: as §1
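Further: active if original authors judged signal statistically different from baseline.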

SMILES	odorant receptor agonist call [1]	odorant receptor agonist call [2]	odorant receptor agonist call [3]	odorant receptor agonist call [4]	odorant receptor agonist call [5]	odorant receptor agonist call [6]
O=C(c1ccccc1)c1ccccc1	inactive	inactive	inactive	inactive	inactive	
CCCCCCOC(C)=O	inactive	inactive	inactive	inactive	inactive	
CCC(=O)C(=O)CC	inactive	active	inactive	inactive	inactive	
CCCCCCCCC(=O)O	inactive	active	inactive	inactive	inactive	inactive
CCCCCCCCS	inactive	active	inactive	inactive	inactive	
CC(=O)Oc1ccccc1	inactive	inactive	inactive	inactive	inactive	
CCOC(=O)C(C)C	inactive	inactive	inactive	inactive	inactive	
CCCC(=O)C(C)=O	inactive	active	inactive	inactive	inactive	
CCCCCCCC(C)=O	inactive	inactive	inactive	inactive	inactive	
CC(=O)OCc1ccccc1	inactive	inactive	inactive	inactive	inactive	
